This note sets out measurements from ChEMBL document CHEMBL1144102, “New cytotoxic polyacetylenes from the marine sponge Petrosia” (1999).

In brackets after ≈: the same amount, converted by molar mass.

Common to all, as to assay type: functional
One experiment relates to SK-OV-3. The experiment can be described thus: Cytotoxicity against human SKOV3 cells by MTT assay. The note with it: read-out: ED50 (the source's name).
For experiment [1], the system named is Simian virus 40. The experiment can be described thus: Antiviral activity against SV40 virus assessed as inhibition of DNA replication at 500 uM. The note with it: Betapolyomavirus macacae. The method, boiled down:
(§1)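 Cell-free SV40 origin DNA replication: mixtures contained 40 mM creatine phosphate-di-Tris (pH 7.7), creatine kinase, 7 mM MgCl2, 0.5 mM DTT, 4 mM ATP, 200 µM UTP/GTP/CTP, 100 µM dATP/dGTP/dCTP, 25 µM [3H]dTTP, SV40 T-Ag, SV40 origin plasmid (pUC) and replication proteins. Incubated 90 min at 37 °C, then acid-insoluble radioactivity counted.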

For experiment [2], the system named is Simian virus 40. The experiment can be described thus: Antiviral activity against SV40 virus assessed as inhibition of DNA replication at 125 uM. The note with it: Betapolyomavirus macacae. The method in brief:
as §1

For another experiment, the system named is A549. Put plainly: Cytotoxicity against human A549 cells by MTT assay. The note with it: read-out: ED50 (the source's name).
A further experiment has as its system SK-MEL-2. Put plainly: Cytotoxicity against human SK-MEL-2 cells by MTT assay. The note with it: read-out: ED50 (the source's name).
For a further experiment, the system named is HCT-15. Put plainly: Cytotoxicity against human HCT-15 cells by MTT assay. The note with it: read-out: ED50 (the source's name).
The next experiment relates to XF498. Put plainly: Cytotoxicity against human XF498 cells by MTT assay. The note with it: read-out: ED50 (the source's name).
For experiment [3], the system named is Simian virus 40. The experiment can be described thus: Antiviral activity against SV40 virus assessed as inhibition of DNA replication at 250 uM. The note with it: Betapolyomavirus macacae. The method in brief:
as §1

`C#C/C=C\CCCCCCCCCCCCC/C=C\CCCC/C=C\CCCCC#C[C@@H](O)C#CCCCCCC/C=C/[C@H](O)C#C` [NOR-3S,14S-PETROCORTYNE A]: the EC50 in the experiment with SK-OV-3 stood at 4.4 µg/mL (≈ 6.86 µM); in the experiment with A549, 7.3 µg/mL (≈ 11.4 µM); in the experiment on SK-MEL-2, 3.8 µg/mL (≈ 5.93 µM); in the experiment on HCT-15, 3.5 µg/mL (≈ 5.46 µM); in the experiment with XF498, 6.1 µg/mL (≈ 9.52 µM). Besides, the inhibition at 500 µM in the experiment with Simian virus 40 [1] was found to be 70%. Besides, in the experiment with Simian virus 40 [2], the inhibition at 125 µM was found to be 12%. Moreover, in the experiment on Simian virus 40 [3], the inhibition at 250 µM is 47%.

With `C#C/C=C\CCCCCCCCCCCCC/C=C/C(=O)CCCC/C=C\CCCCC#C[C@@H](O)C#CCCCCCC/C=C/[C@H](O)C#C` [PETROTETRAYNDIOL C], the EC50 is 4.2 µg/mL (≈ 6.28 µM) with SK-OV-3; above 10 µg/mL in the experiment with A549; 4.1 µg/mL (≈ 6.13 µM) in the experiment with SK-MEL-2; 5.7 µg/mL (≈ 8.52 µM) in the experiment on HCT-15; 12.7 µg/mL (≈ 19 µM) in the experiment with XF498. In addition, the inhibition at 500 µM with Simian virus 40 [1] is 81%. Besides, the inhibition at 125 µM with Simian virus 40 [2] is 45%. The inhibition at 250 µM with Simian virus 40 [3] is 46%.
